Experimental data published in publication PMC8223195 (Molecular Diversity, 2021).

How the values were obtained:
[1] = tested on: HCT-116 (colorectal carcinoma); assay: IncuCyte real-time proliferation assay, HCT-116; assay type: cell-based; conditions: HCT-116, 72 h; * mean of two independent experiments ± SEM
[2] = tested on: DND-41 (acute lymphoblastic leukemia); assay: IncuCyte real-time proliferation assay, DND-41; assay type: cell-based; conditions: DND-41, 72 h; * mean of two independent experiments ± SEM
[3] = tested on: Z-138 (non-Hodgkin lymphoma); assay: IncuCyte real-time proliferation assay, Z-138; assay type: cell-based; conditions: Z-138, 72 h; * mean of two independent experiments ± SEM
[4] = tested on: LN-229 (glioblastoma); assay: IncuCyte real-time proliferation assay, LN-229; assay type: cell-based; conditions: LN-229, 72 h; * mean of two independent experiments ± SEM
[5] = tested on: HL-60 (acute myeloid leukemia); assay: IncuCyte real-time proliferation assay, HL-60; assay type: cell-based; conditions: HL-60, 72 h; * mean of two independent experiments ± SEM
[6] = tested on: hCoV-229E; assay type: cell-based, human corona virus 229E; conditions: […]; (*) mean of three independent experiments ± SEM
[7] = tested on: K-562 (chronic myeloid leukemia); assay: IncuCyte real-time proliferation assay, K-562; assay type: cell-based; conditions: K-562, 72 h; * mean of two independent experiments ± SEM
[8] = tested on: alpha-tubulin in HEp-2 cells; assay: Tubulin immune fluorescence staining in HEp-2 cells; assay type: cell-based, human; conditions: HEp-2 cells treated for 3 h
[9] = tested on: HEL 299 cells
[10] = tested on: NCI-H460 (lung carcinoma); assay: IncuCyte real-time proliferation assay, NCI-H460; assay type: cell-based; conditions: NCI-H460, 72 h; * mean of two independent experiments ± SEM
[11] = tested on: Capan-1 (pancreatic adenocarcinoma); assay: IncuCyte real-time proliferation assay, Capan-1; assay type: cell-based; conditions: Capan-1, 72 h; * mean of two independent experiments ± SEM
[12] = tested on: peripheral blood mononuclear cells (PBMCs); assay: In vitro apoptosis induction assay in PBMC; assay type: cell-based; conditions: 72 h
Summary of the method: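 Counter-screen on normal PBMCs from two healthy donors. Cells were exposed to graded test-compound concentrations with Caspase-3/7 Green Reagent added. Activated intracellular caspase-3/7 cleaves the reagent at its DEVD motif, marking apoptotic cells. Propidium iodide staining separated dead from live cells. Read-out: numbers of apoptotic and dead cells.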

COc1ccc(C(=O)C2Sc3nnc(-n4nc(C)cc4C)n3NC2c2ccco2)cc1 (racemic) [Compound 5q, ( ±)-(3-(3,5-Dimethyl-1H-pyrazol-1-yl)-6-(furan-2-yl)-6,7-dihydro-5H-[1,2,4]triazolo[3,4-b][1,3,4]thiadiazin-7-yl)(4-methoxyphenyl)methanone]
IC50 [1]: 1000 ± 400 nM | IC50 [2]: 600 ± 200 nM | IC50 [3]: 400 ± 5 nM | IC50 [4]: 700 ± 90 nM | IC50 [5]: 2000 ± 400 nM | EC50 [6]: > 100000 nM | IC50 [7]: 2300 ± 1600 nM | polymerization of tubulin [8]: inhibit the polymerization of tubulin in a dose-dependent manner | CC50 [9]: < 800 nM | IC50 [10]: 2500 ± 200 nM | IC50 [11]: 1100 ± 700 nM | viability of normal PBMCs ([12]; PBMC from two healthy donors, 100 to 0.16 µM): did not inhibit the viability | number of apoptotic and dead cells ([12]; PBMC, 100 µM, caspase-3/7 and PI): small increase in the number of apoptotic and dead cells
